Only some compounds are listed: those with a hit (about 6.4% of all), similar ones and a draw of the others.
GRIN3A LBD mod = modulates the human NR3A ligand-binding domain; NR3A LBD differential scanning fluorimetry, Tm shift; 0% = protein alone, 100% = glycine-bound protein; Tm shift relative to glycine control, % at 25 µM; 2.5% of 340,000 active; AID 1259313;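 active means melting temperature shift of at least 10% of the positive control shift, at one fixed dose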
WT yeast gro inh = growth inhibition of WT yeast, mitochondrial fusion screen | mitochondrial fusion phenotypic screen, WT strain | inhibition, % at 10 µM | 2.1% of 190,000 active | AID 1362; in the data active means inhibition above about 58%; tested in S. cerevisiae
EBV gp42 block = EBV gp42 inhibition | Q1HVG2 | Fluorescence polarization binding assay, mP read-out | inhibition, % (tested at 21.74 µM) | 0.42% of 220,000 active; in the data active means inhibition above about 50%
Target sequence (Q1HVG2 whole entry, looked up): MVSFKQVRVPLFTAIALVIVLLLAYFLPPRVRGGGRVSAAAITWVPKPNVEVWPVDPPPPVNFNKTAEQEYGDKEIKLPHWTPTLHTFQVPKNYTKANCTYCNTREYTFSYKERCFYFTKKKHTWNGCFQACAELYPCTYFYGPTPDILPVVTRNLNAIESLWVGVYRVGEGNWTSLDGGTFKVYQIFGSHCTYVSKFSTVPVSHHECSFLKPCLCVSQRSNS
CHOP inh = blocks CHOP induction under ER stress; CHO-K1 CHOP-promoter luciferase, tunicamycin-induced, 15-18 h; inhibition, % at 10 µM; 3.8% of 220,000 active; AID 2732;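 active means compounds that reduced the stress-induced luciferase reporter signal by more than about 70% of percent inhibition, limit read from the data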;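 further: 0% = tunicamycin plus vehicle and 100% = wells without tunicamycin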
Tb MetRS inh = blocks T. brucei methionyl-tRNA synthetase activity. purified T. brucei MetRS, ATP depletion, Kinase-Glo luminescence. 0.4% of 360,000 active. inhibition, % at 11.9 µM. AID 624268;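 active means inhibition above a per-plate cutoff of the control wells' mean inhibition plus 3 SD, cut at about 5.5% in these data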;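 further: 0% = DMSO wells median and 100% = median of wells with control inhibitor compound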
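Material: T. brucei methionyl-tRNA synthetase, purified; reagent: substrates ATP, L-methionine and bulk Escherichia coli tRNA; dosing: 11.9 µM single point; timing: 15 min plus 2 h at 25 °C; detection: luminescence of leftover ATP; evaluation: % inhibition; control set: DMSO-only wells as low control; replicates: singlicate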
MPTP inh = permeability transition pore inhibition. isolated mouse mitochondria, Ca2+ swelling absorbance, 30 min. inhibition, % at 10 µM. 1.4% of 360,000 active. AID 602449;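 active means inhibition of 50% or more, scaled per plate between neutral and stimulator controls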;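 further: 0% = DMSO wells given calcium and 100% = 1 mM EGTA wells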
TbMetRS confirm = confirmation of Trypanosoma brucei MetRS inhibitors. shares compounds with Tb MetRS inh. T. brucei MetRS enzyme, luminescence (ATP depletion). inhibition, % at 11.9 µM. 93% of 1,400 active. AID 624412; in the data active means inhibition above about 7%
Jurkat tox = Jurkat T cell cytotoxicity for MetRS hits; shares compounds with Tb MetRS inh; Jurkat cells viability, ATP luminescence; inhibition, % at 8.3 µM; 12% of 1,400 active; AID 624413; in the data active means inhibition above about 15%;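 further: 0% = vehicle and 100% = reference inhibitor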
TbMetRS FP orth = orthogonal test for Trypanosoma brucei MetRS inhibitors | shares compounds with Tb MetRS inh | purified T. brucei MetRS, fluorescence polarization | inhibition, % at 11.9 µM | 44% of 1,400 active; in the data active means inhibition above about 17%;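 further: 0% = vehicle wells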
* marks the source's active call; other numbers are inactive results; . = no result shown; ! = not confirmed by another sample.

SMILES | GRIN3A LBD mod | WT yeast gro inh | EBV gp42 block | CHOP inh | Tb MetRS inh | MPTP inh | TbMetRS confirm | Jurkat tox | TbMetRS FP orth
COc1ccc2[nH]c(=O)c(CN(C(=O)NC3CCCCC3)C3CCCCC3)cc2c1 | -3 | 13 | -5 | 38 | 7.0* | 3 | 37* | 18* | 16
O=C(Nc1ccc(C(=O)O)cc1)/C(=C\C=C\c1ccccc1)NC(=O)c1cccc(Br)c1 | -7 | 13 | 5 | 21 | 12* | 1 | 20* | 2 | 23*
O=S(=O)(NCc1ccc(Cl)cc1Cl)c1ccc(N2CCOCC2)nc1 | 1 | . | -13 | 7 | 6.9* | 5 | 14* | -3 | 3
Cc1cccc(OCCCC(=O)Nc2nc3ccccc3[nH]2)c1 | 0 | 6 | 5 | 73* | 63* | 0 | 67* | 5 | 46*
Cc1ccc(SC(C)C(=O)Nc2ncn[nH]2)cc1 (stereo not drawn) | 0 | 11 | 1 | 3 | 0 | 0 | . | . | .
Brc1ccc2[nH]c3nc(SCCN4CCOCC4)nnc3c2c1 | 3 | 5 | -11 | -13 | 16* | -1 | 33* | 15*! | 23*!
O=C(CSc1nnc2c(n1)[nH]c1ccccc12)Nc1ccc2c(c1)OCO2 | 6 | -4 | 25 | 51 | 76* | 1 | 83* | 6 | 71*
CCc1c(C)sc(NC(=O)CC#N)c1C#N | -3 | -29 | -12 | 23 | -2 | 0 | . | . | .
COc1ccccc1C(c1nnnn1CC1CCCO1)N1CCC(C(N)=O)CC1 (stereo not drawn) | -3 | -10 | -14 | 16 | 0 | -2 | . | . | .
O=[N+]([O-])c1ccc(O)c(/C=N/Nc2nc3ccccc3[nH]2)c1 | 7 | -7 | 3 | 39 | 9.5* | 9 | 14* | 98* | 15
O=c1[nH]c2cc3ccccc3cc2nc1-c1nnnn1Cc1ccccc1 | . | . | . | . | 22* | 1 | 38* | 9 | 18*
COc1ccc(O)c(CNn2c(-c3ccc(Br)cc3)nc3ccccc3c2=O)c1 | -9 | 12 | -55 | 10 | -1 | 5 | . | . | .
CCN1C(=O)C(CC(=O)Nc2ccc(OC)cc2)N(CCc2ccc(F)cc2)C1=S (stereo not drawn) | 5 | 56 | 1 | 29 | 39* | 2 | 46* | 9 | 33*
CC(C)(C)c1[nH]c2ccccc2c1/C=N/O | -1 | 10 | -24 | -8 | -1 | 6 | . | . | .
O=C1CC(SCc2nc3ccccc3[nH]2)C(=O)N1c1cccc(F)c1 (stereo not drawn) | -4 | 76* | -16 | 30 | 26* | 0 | 23* | 17* | 10
O=C(O)COc1ccc(NC(=O)c2ccc3c(c2)C(=O)N(C2CCCCC2)C3=O)cc1 | 2 | . | . | . | 0 | -1 | . | . | .
C[C@H](O)[C@@H]1C(=O)N2CCc3c([nH]c4ccccc34)[C@@H]2C[C@@H]1N(C)C(=O)c1cc(Cl)cc(Cl)c1 | . | . | . | . | 13* | -1 | 46* | 0 | 20*
CCOC(=O)c1c(CN2CCCCC2)n(C)c2cc(Br)c(O)cc12 | -1 | 21 | 0 | 44 | -1 | 7 | . | . | .
O=C(NCc1cc(Cl)cc(Cl)c1)c1ccc2sc([C@H]3C[C@H](O)[C@@H](CO)O3)nc2c1 | . | . | . | . | 27* | 0 | 69* | 7 | 39*
Cc1cc2cccc(C)c2nc1SCC(=O)N(C)c1nc(-c2ccccc2)cs1 | -4 | 33 | 7 | 17 | 0 | 1 | . | . | .
CCC(=O)Nc1cc2nn(-c3ccc(OC)cc3)nc2cc1C | 0 | 2 | 7 | 59 | -1 | 0 | . | . | .
Cc1ccc2nc(-c3cccc(SC4CCCCC4)c3)c(NCc3ccccc3)n2c1 | -28 | . | . | . | 0 | 12 | . | . | .
Cc1nnc(NC(=O)c2cccc(F)c2)s1 | 0 | -5 | -22 | 8 | -1 | -2 | . | . | .
CSC[C@H]1CN(Cc2cccnc2)C(=O)[C@@H]1CC(=O)Nc1ccc(Br)cc1 | . | . | . | . | 69* | -1 | 82* | -7 | 51*
CC(C)(C)NC(=S)NCCc1ccccc1 | 3 | -12 | -27 | -6 | 1 | -1 | . | . | .
COc1ccc(NC(=O)CN(C)C(=O)c2oc3c(ccc4ccccc43)c2C)cc1 | -10 | . | . | . | 6.4* | 6 | 23* | -7 | 13

Screening results deposited in PubChem by several laboratories.
